# Source: ChEMBL document CHEMBL4411332, “Deciphering the Role of Intramolecular Networking in Cholic Acid-Peptide Conjugates on the Lipopolysaccharide Surface in Combating Gram-Negative Bacterial Infections” (J Med Chem, 2019)
# Calls of active or inactive are those of the source. No cut-off for these calls is given here.
# Columns and labels:
# [1] = tested on: Escherichia coli; test: Antibacterial activity against Escherichia coli by broth dilution assay; type: functional
# In short: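 MIC99 by broth-dilution assay; antibacterial and culture details are in the Supporting Information.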
# [2] = tested on: Escherichia coli; test: Bactericidal activity against stationary form of Escherichia coli assessed as reduction in colony forming units by fluorescent based time-kill assay; type: functional, organism-based
# [3] = tested on: Escherichia coli; test: Antibacterial activity against Escherichia coli isolate 6/23 infected in wound areas of BALB/c mouse assessed as reduction in colony forming units at 40 mg/kg dosed thrice daily for 4 days starting 6 hrs post infection and measured on day 5; type: functional, organism-based
# [4] = tested on: Escherichia coli; test: Bactericidal activity against persistent form of Escherichia coli assessed as reduction in colony forming units by fluorescent based time-kill assay; type: functional, organism-based
MIC99 [1],SMILES,Activity [2],Activity [3],Activity [4]
8 to 128 µM,CC(C)C[C@H](N)C(=O)NCC(=O)O[C@@H]1CC[C@@]2(C)[C@@H](C1)C[C@@H](OC(=O)CNC(=O)[C@@H](N)CC(C)C)[C@@H]1[C@@H]2C[C@H](OC(=O)CNC(=O)[C@@H](N)CC(C)C)[C@]2(C)[C@@H]([C@H](C)CCC(=O)OCc3ccccc3)CC[C@@H]12,–,–,–
inactive,C[C@H](CCC(=O)OCc1ccccc1)[C@H]1CC[C@H]2[C@@H]3[C@H](OC(=O)CNC(=O)[C@@H](N)Cc4ccc(O)cc4)C[C@@H]4C[C@H](OC(=O)CNC(=O)[C@@H](N)Cc5ccc(O)cc5)CC[C@]4(C)[C@H]3C[C@H](OC(=O)CNC(=O)[C@@H](N)Cc3ccc(O)cc3)[C@]12C,–,–,–
–,CC1(C)S[C@@H]2[C@H](NC(=O)[C@H](N)c3ccccc3)C(=O)N2[C@H]1C(=O)O,inactive,inactive,inactive
